This is an account of results in ChEMBL document CHEMBL4699441, “Identification and Preclinical Evaluation of the Bicyclic Pyrimidine γ-Secretase Modulator BMS-932481” (ACS Med Chem Lett, 2019).

Data set [1] is described as follows: Volume of steady state distribution in Beagle dog at 1 mg/kg, iv measured up to 24 hrs by LC-MS/MS analysis. As to conditions: in vivo. The class given is ADME, organism-based, Canis lupus familiaris. Put shortly:
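Male Beagle dog or male cynomolgus monkey; 1 mg/kg as 5 min iv infusion in 9:1 PEG:EtOH; n = 3; volume of distribution at steady state.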

A short description of data set [2]: Reduction in amyloid beta (1 to 42) secretion in brain in Harlan Sprague-Dawley rat at 10 mg/kg, po measured after 3 hrs relative to control. The format is functional. Put shortly:
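Sprague–Dawley rats dosed 10 mg/kg po; brain Aβ1-42 measured 3 h postdose; n = 5.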

Data set [3] can be described thus: Induction of necrosis in rat at 100 mg/kg, po administered for 2 week. The format is organism-based. As to conditions: in vivo, 336 h, time 2 weeks. In a few lines:
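Rats given oral doses of 10, 30 or 100 mg/kg daily for 2 weeks in a repeat-dose toxicity study.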

A short description of data set [4]: Inhibition of amyloid beta (1 to 42) secretion in human H4 cells overexpressing APP incubated for overnight by HTRF analysis. The format is functional, cell-based. Background: Time-resolved FRET reads energy transfer from a long-lived donor to a nearby acceptor.
Data set [5] can be described thus: Toxicity in rat assessed as change in bilirubin secretion at 10 to 100 mg/kg, po administered for 2 week. The format is organism-based. As to conditions: in vivo, 336 h, dose 10-100 mg/kg, time 2 weeks.
Data set [6] concerns the target T1, Nuclear receptor subfamily 1 group I member 2 (Homo sapiens, UniProt O75469).
T1 sequence (O75469 whole entry): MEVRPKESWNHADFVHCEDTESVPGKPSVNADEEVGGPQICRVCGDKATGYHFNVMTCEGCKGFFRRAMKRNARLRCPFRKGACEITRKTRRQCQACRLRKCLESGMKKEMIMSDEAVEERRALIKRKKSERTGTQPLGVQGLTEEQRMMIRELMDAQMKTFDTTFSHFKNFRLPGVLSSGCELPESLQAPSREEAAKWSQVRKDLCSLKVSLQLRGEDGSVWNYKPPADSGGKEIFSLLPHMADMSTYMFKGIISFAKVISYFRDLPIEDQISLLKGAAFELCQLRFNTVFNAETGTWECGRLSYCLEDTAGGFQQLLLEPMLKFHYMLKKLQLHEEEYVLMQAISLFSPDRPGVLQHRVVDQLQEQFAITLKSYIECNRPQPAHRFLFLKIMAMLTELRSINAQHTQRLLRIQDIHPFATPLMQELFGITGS
As to the kind of experiment: Transactivation of PXR (unknown origin) assessed as CYP450 induction. The class given is ADME.

A short description of data set [7]: Toxicity in rat assessed as change in notch related goblet cell metaplasia in the duodenum at 100 mg/kg, po administered for 2 week. The format is organism-based. As to conditions: in vivo, 336 h, time 2 weeks.
Data set [8] has as its system Brain. Description: Antialzheimer activity in rat brain assessed as reduction in amyloid beta (1 to 42) AUC at 10 mg/kg measured after 24 hrs relative to control. The class given is functional. The arrangement: scale not given: the % may be the effect or the level left. In a few lines:
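Rats dosed orally; brain Aβ1-42 followed over 24 h, and the reduction in brain Aβ1-42 AUC integrated over 0–24 h was fitted to an indirect response PK/PD model.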

The nature of data set [9]: Half life in cynomolgus monkey at 1 mg/kg, iv measured up to 24 hrs by LC-MS/MS analysis. The format is ADME, organism-based, Macaca fascicularis. As to conditions: in vivo. In a few lines: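 Male Beagle dogs and male cynomolgus monkeys, 1 mg/kg by 5 min iv infusion in 9:1 PEG:EtOH, n=3.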
Data set [10] deals with Cytochrome P450 2D6 (Homo sapiens, UniProt P10635). As to the kind of experiment: Inhibition of CYP2D6 in human liver microsomes. The class given is ADME. On the technique in general: Liver microsomes are a subcellular fraction often used to study metabolism.
Data set [11] can be described thus: Hemodynamic activity in conscious telemeterized rat assessed as change in blood pressure at >= 10 mg/kg. The format is ADME, organism-based. As to conditions: in vivo.
A short description of data set [12]: Induction of CYP3A4 mRNA expression in human hepatocytes at 3.3 to 10 uM relative to control. The format is ADME, cell-based, Hepatocyte. As to conditions: dose 3.3-10 µM.
The nature of data set [13]: Plasma exposure (AUC) in rat at 10 mg/kg measured after 24 hrs.
The target in data set [14] is T2, Solute carrier organic anion transporter family member 1B1 (Homo sapiens, UniProt Q9Y6L6).
T2 sequence (Q9Y6L6 whole entry): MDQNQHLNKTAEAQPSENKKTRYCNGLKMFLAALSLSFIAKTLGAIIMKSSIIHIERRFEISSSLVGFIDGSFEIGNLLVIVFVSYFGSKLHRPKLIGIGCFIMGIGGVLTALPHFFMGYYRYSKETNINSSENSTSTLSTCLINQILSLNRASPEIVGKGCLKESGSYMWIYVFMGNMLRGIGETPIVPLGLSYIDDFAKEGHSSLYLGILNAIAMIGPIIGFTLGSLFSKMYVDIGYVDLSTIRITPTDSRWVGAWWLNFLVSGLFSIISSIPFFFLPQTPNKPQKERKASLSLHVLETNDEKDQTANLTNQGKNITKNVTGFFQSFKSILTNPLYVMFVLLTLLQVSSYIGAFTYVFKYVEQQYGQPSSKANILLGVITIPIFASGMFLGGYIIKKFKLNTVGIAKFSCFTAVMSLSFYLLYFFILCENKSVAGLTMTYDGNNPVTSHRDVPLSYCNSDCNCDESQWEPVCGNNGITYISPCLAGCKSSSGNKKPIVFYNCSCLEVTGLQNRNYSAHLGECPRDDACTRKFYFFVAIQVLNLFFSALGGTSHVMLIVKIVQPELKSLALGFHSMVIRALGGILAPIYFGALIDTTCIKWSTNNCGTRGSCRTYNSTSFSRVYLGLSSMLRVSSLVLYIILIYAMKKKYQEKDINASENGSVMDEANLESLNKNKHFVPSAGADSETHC
Description: Inhibition of OATP1B1 (unknown origin). The class given is ADME.

Data set [15] has as its target Voltage-gated inwardly rectifying potassium channel KCNH2 (Homo sapiens, UniProt Q12809). As to the kind of experiment: Inhibition of human ERG by patch clamp method.
Data set [16] is described as follows: Cardiotoxicity in unconscious telemeterized rabbit assessed as change in QTcf time at 3 mg/kg. The format is toxicity, organism-based, Oryctolagus cuniculus. As to conditions: in vivo.
A short description of data set [17]: Metabolic stability in Sprague-Dawley rat assessed as half life incubated for 24 hrs by LC-MS/MS analysis. The class given is ADME.
For data set [18], the target named is T3, PXR (NR1I2) (Homo sapiens, UniProt O75469).
T3 sequence (O75469 whole entry): T1 sequence (O75469 whole entry)
Description: Transactivation of PXR (unknown origin) assessed as CYP450 induction relative to 10 uM rifampicin. The format is ADME. Put shortly: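 PXR in vitro transactivation assay; maximal response expressed relative to 10 μM rifampicin set as 100%.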

Data set [19] in a line: Metabolic stability in Beagle dog assessed as half life incubated for 24 hrs by LC-MS/MS analysis. The format is ADME, Canis lupus familiaris.

By Vdss is commonly meant a proportionality between amount in the body and measured concentration, not a real space. Usually inhibition in vivo stands for the percentage by which the read-out fell short of the control. As a reminder, the IC50 is the midpoint of a concentration-inhibition curve. In general, EC50 refers to the concentration needed to bring the measured effect to its halfway point. Broadly, the AUC is concentration integrated over time. One may read the Emax as the size of the effect at its maximum, as opposed to the concentration needed.

Chain of Cytochrome P450 2D6 (P10635 whole entry): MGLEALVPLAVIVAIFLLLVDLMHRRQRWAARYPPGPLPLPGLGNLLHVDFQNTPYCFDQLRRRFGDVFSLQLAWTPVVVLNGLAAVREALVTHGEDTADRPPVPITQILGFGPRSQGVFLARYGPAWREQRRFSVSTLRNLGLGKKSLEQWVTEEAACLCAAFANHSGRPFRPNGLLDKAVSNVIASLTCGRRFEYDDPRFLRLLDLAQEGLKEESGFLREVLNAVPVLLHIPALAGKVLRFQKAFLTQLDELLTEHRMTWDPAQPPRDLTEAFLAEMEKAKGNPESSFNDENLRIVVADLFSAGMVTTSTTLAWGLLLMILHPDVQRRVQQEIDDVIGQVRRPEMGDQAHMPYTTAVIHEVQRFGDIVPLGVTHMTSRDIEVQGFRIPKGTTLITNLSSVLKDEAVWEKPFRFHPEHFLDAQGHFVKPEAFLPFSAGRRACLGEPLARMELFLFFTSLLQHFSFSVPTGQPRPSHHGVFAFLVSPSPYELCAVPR
Chain of Voltage-gated inwardly rectifying potassium channel KCNH2 (Q12809 whole entry): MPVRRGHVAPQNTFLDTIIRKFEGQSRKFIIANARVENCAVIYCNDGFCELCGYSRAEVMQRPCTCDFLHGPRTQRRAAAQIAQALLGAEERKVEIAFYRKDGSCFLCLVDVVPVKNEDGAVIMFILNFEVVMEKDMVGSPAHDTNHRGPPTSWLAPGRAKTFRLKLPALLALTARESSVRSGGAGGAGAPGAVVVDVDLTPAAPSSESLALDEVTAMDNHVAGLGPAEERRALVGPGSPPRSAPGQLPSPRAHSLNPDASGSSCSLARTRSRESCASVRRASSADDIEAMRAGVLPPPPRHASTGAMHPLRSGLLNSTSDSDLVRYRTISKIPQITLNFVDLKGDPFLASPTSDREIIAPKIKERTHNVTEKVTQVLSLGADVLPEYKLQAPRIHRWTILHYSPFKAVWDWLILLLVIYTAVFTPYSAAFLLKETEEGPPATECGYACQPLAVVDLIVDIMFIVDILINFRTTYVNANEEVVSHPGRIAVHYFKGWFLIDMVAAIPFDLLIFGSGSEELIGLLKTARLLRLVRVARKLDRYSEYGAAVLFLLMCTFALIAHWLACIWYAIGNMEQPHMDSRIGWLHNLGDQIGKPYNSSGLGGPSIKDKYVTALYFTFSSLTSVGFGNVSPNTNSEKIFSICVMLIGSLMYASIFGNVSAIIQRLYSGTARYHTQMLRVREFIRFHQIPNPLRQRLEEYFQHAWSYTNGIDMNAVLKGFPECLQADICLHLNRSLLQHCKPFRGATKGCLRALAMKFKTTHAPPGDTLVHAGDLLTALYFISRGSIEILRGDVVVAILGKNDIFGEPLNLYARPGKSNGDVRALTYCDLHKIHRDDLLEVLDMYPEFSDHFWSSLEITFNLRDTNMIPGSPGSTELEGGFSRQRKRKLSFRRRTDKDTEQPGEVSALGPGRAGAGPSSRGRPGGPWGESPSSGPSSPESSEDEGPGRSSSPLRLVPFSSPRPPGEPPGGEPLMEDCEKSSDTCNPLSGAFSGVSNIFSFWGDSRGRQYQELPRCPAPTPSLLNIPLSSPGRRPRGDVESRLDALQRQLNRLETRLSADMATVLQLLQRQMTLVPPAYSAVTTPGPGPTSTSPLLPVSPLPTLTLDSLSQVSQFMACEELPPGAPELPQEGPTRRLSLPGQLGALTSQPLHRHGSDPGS

`CNc1nc(Nc2ccc(-n3cnc(C)n3)c(OC)c2)nc2c1CC[C@H]2c1ccc(F)cc1` came in with a Vdss in [1] of 6.1 L/kg. Besides, testing at 10 mg/kg in [2] gave an inhibition in vivo of 41%. Besides, the Activity entry in data set [3] is reported as “Non-Toxic”; in data set [5], “Non-Toxic”; in [7], “Non-Toxic”; in [8], 66%; in data set [11], “Non-Toxic”; in data set [12], 36%. In [16], the Activity result was “Non-Toxic”. Besides, the half-maximal inhibitory concentration (IC50) was 6.6 nM in [4], 18000 nM in data set [10], 66 nM in data set [14] and 1200 nM in data set [15]. Besides, in [6], the half-maximal effective concentration (EC50) is above 2700 nM. For the same compound, the t1/2 in [9] came out at 174 min; in data set [17], 28 min; in data set [19], 27 min. Moreover, the AUC at 24 h in [13] is 32 µM·h. Besides, the Emax in [18] was 36%.
